Laboratory results as given in ChEMBL document CHEMBL1140324, “Rational design of non-nucleoside, potent, and orally bioavailable adenosine deaminase inhibitors: predicting enzyme conformational change and metabolism” (J Med Chem, 2005).
Several values for one entry are separate records, joined by “and”; a condition that tells them apart may be missing. Equal entries are not always repeated.

Experiments:
[1] = target: T1, Adenosine deaminase (Homo sapiens, UniProt P00813); assay: Inhibitory concentration against adenosine deaminase
T1 sequence (P00813 whole entry): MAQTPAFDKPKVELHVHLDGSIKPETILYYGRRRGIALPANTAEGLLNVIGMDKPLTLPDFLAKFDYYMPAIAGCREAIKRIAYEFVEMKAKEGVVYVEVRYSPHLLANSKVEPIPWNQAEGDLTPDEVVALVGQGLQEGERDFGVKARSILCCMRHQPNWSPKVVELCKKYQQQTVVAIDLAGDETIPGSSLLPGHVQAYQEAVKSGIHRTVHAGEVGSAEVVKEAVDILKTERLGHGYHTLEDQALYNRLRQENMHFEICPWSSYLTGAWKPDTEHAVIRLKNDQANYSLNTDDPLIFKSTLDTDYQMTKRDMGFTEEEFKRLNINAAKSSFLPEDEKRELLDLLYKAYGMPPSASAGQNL

[2] = In vitro clearance in rat liver microsomes; assay type: ADME, Microsome; settings: read-out: Clearance
[3] = Plasma half life (10 mg/kg, p.o.) in rat; assay type: ADME, organism-based; settings: po
Procedure, shortened: (§1)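 Rats dosed orally at 10 mg/kg (n = 2–3). Cmax and t1/2 are taken from plasma. AUC covers 0–24 h. Bioavailability is the oral exposure parameter for the same dosing.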

[4] = Area under blood-concentration time curve after 10 mg/kg peroral dose in rat; assay type: ADME, organism-based; set-up: dose 10 mg/kg, route oral; settings: in vivo, po; procedure, shortened: as §1
[5] = Maximum plasma concentration after peroral administration of 10 mg/kg in rat; assay type: ADME, organism-based; set-up: dose 10 mg/kg, route oral; settings: po; procedure, shortened: as §1
[6] = In vitro clearance in human liver microsomes; assay type: ADME, Microsome; settings: read-out: Clearance
[7] = In vitro clearance in dog liver microsomes; assay type: ADME, Canis lupus familiaris, Microsome
[8] = tested on: Mus musculus; assay: Antitumor activity (10 mg/kg, p.o., u.i.d.) expressed as median survival time is its ability to inhibit lymphoma U-937 tumor growth inoculated in mice; assay type: functional
Procedure, shortened: (§2)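 SCID mice bearing U-937 lymphoma. Inhibitor given orally as HCl salt, either once (u.i.d.) or twice (b.i.d.) daily, in combination with the antitumor nucleoside AraA. Read-out was median survival time in days, compared with an untreated control group and an AraA-alone arm (10 mg/kg).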

[9] = tested on: Mus musculus; assay: Antitumor activity (32 mg/kg, p.o., u.i.d.) expressed as median survival time is its ability to inhibit lymphoma U-937 tumor growth inoculated in mice; assay type: functional; procedure, shortened: as §2
[10] = species: Rattus norvegicus; assay: Peroral dose showing antiinflammatory effect in adjuvant arthritis model in rats; assay type: functional; settings: po
Procedure, shortened: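 Rat adjuvant arthritis model with oral dosing. Anti-inflammatory potency is reported as ED30 in mg/kg po.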

[11] = Oral bioavailability in dog (dose 10 mg/kg); assay type: ADME, organism-based, Canis lupus familiaris; settings: in vivo
Procedure, shortened: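 Dogs dosed orally at 10 mg/kg (n = 2–3). Oral bioavailability was determined.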

[12] = (§3) Oral bioavailability in rat (dose 10 mg/kg); assay type: ADME, organism-based; settings: in vivo; procedure, shortened: as §1
[13] = tested on: Mus musculus; assay: Antitumor activity (10 mg/kg, p.o., b.i.d.) on lymphoma U-937 tumor growth inoculated in mice; assay type: functional; procedure, shortened: as §2
[14] = tested on: Mus musculus; assay: Antitumor activity (10 mg/kg, p.o., b.i.d.) expressed as median survival time is its ability to inhibit lymphoma U-937 tumor growth inoculated in mice; assay type: functional; procedure, shortened: as §2
[15] = tested on: Mus musculus; assay: Antitumor activity (32 mg/kg, p.o., b.i.d.) expressed as median survival time is its ability to inhibit lymphoma U-937 tumor growth inoculated in mice; assay type: functional; procedure, shortened: as §2
[16] = tested on: Rattus norvegicus; assay: as §3; assay type: functional, organism-based; procedure, shortened: as §1
[17] = tested on: Mus musculus; assay: Antitumor activity (2.5, i.p.) on lymphoma U-937 tumor growth inoculated in mice; assay type: functional
Procedure, shortened: (§4)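 SCID mouse U-937 lymphoma model. Pentostatin given intraperitoneally once daily. Efficacy read as median survival time in days, relative to a control group.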

[18] = tested on: Mus musculus; assay: Antitumor activity (0.25 mg/kg, i.p.) on lymphoma U-937 tumor growth inoculated in mice; assay type: functional; procedure, shortened: as §4

CLint scaled [2]	half-life [3]	Compound	IC50 [1]	AUC [4]	Cmax [5]	Clearance [7]	ED30 [10]	other results
		NC(N)=Nc1nc(-c2ccc(CNc3nc4ccccc4[nH]3)s2)cs1	700 nM					
643 mL/min/kg	1.09 h	Cn1cc(CC[C@H](CO)n2cnc(C(N)=O)c2)c2cc(OCCCc3ccc(Cl)cc3)ccc21	6.7 nM	260 ng·h/mL	210 ng/mL			
		Nc1ncnc2c1ncn2[C@@H]1O[C@H](CO)[C@@H](O)[C@@H]1O [VIDARABINE]						MST [13]: 34 days
		C[C@H](O)[C@@H](CCc1cccc(Cl)c1Cl)n1cnc(C(N)=O)c1	15 nM	2110 ng·h/mL	1630 ng/mL	21 mL/min/kg	1.6 mg/kg	MST [14]: 34 days; MST [15]: 42.5 days and 38 days
		NC(=O)c1cn(C(CO)CCc2cccc3ccccc23)cn1 (configuration not stated)	570 nM					
		C[C@H](O)[C@@H](CCc1cccc2ccccc12)n1cnc(C(N)=O)c1	16 nM	1370 ng·h/mL	1250 ng/mL	30 mL/min/kg		
131 mL/min/kg	3.45 h	C[C@H](O)[C@@H](CCc1cccc2nc(-c3ccc(Cl)cc3)oc12)n1cnc(C(N)=O)c1		29600 ng·h/mL	5580 ng/mL	6 mL/min/kg	0.6 mg/kg	CLint scaled [6]: 34 mL/min/kg; bioavailability [16]: 52%; bioavailability [11]: 50%
		OC[C@H]1O[C@@H](n2cnc3c2N=CNC[C@H]3O)C[C@@H]1O [PENTOSTATIN]						MST [17]: 42.5 days; MST [18]: 34 days

Compound	CLint scaled [2]	half-life [3]	IC50 [1]	AUC [4]	Cmax [5]	Clearance [7]	ED30 [10]	other results
C[C@H](O)[C@@H](CCc1cccc2oc(-c3ccc(Cl)cc3)nc12)n1cnc(C(N)=O)c1	50 mL/min/kg	1.87 h	8.7 nM	56200 ng·h/mL	14700 ng/mL	6.2 mL/min/kg	0.3 mg/kg	CLint scaled [6]: 12 mL/min/kg; MST [8]: 43 days; MST [9]: 45.5 days; bioavailability [11]: 81%; bioavailability [12]: 86%
